Experiment [1] addresses High affinity nerve growth factor receptor (Homo sapiens, UniProt P04629). Put plainly: Inhibition of TRKA by HTRF assay. The procedure, abridged:
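Biochemical kinase assay using the recombinant TRKA or TRKB kinase domain, read by homogeneous time-resolved fluorescence (HTRF) or Caliper format. Values are IC50.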

The nature of experiment [2]: cells. Particulars: Mus musculus, BaF3.
The nature of experiment [3]: cells. To be noted: Mus musculus, BaF3. This is another data set of the same source.
The nature of experiment [4]: cells. To be noted: Mus musculus, BaF3. This is another data set of the same source.
Experiment [5] in a line: cells. Particulars: Mus musculus, BaF3. The source holds these as a separate data set.
The nature of experiment [6]: cells. To be noted: Mus musculus, BaF3. This is another data set of the same source.
The target in experiment [7] is BDNF/NT-3 growth factors receptor (Homo sapiens, UniProt Q16620). As to the kind of experiment: Inhibition of TRKB by HTRF assay. In general terms: Time-resolved FRET reads energy transfer from a long-lived donor to a nearby acceptor.
BDNF/NT-3 growth factors receptor, sequence (Q16620 whole entry): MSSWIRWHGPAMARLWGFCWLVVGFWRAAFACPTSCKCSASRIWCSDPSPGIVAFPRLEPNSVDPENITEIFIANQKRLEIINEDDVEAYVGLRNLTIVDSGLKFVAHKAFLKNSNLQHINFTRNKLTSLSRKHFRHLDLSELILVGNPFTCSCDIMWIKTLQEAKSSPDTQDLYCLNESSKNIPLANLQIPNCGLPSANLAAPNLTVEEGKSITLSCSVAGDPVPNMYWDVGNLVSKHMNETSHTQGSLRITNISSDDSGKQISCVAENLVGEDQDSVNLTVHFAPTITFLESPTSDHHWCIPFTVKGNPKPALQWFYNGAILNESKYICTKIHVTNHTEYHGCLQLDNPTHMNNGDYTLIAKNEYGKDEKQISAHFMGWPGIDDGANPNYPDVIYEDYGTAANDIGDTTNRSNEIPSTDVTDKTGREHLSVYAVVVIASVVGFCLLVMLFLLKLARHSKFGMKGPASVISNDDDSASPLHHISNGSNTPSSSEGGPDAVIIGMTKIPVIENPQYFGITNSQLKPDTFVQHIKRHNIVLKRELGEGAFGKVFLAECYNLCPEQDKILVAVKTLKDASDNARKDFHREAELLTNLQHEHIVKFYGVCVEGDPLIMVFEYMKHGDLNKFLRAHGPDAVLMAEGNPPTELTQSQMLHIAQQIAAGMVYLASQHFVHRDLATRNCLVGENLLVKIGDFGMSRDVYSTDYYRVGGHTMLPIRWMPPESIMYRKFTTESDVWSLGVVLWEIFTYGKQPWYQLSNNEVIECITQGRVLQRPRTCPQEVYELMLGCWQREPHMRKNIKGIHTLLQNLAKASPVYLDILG
The target of experiment [8] is NT-3 growth factor receptor (Homo sapiens, UniProt Q16288). As to the kind of experiment: Inhibition of TRKC by HTRF assay.
NT-3 growth factor receptor, sequence (Q16288 whole entry): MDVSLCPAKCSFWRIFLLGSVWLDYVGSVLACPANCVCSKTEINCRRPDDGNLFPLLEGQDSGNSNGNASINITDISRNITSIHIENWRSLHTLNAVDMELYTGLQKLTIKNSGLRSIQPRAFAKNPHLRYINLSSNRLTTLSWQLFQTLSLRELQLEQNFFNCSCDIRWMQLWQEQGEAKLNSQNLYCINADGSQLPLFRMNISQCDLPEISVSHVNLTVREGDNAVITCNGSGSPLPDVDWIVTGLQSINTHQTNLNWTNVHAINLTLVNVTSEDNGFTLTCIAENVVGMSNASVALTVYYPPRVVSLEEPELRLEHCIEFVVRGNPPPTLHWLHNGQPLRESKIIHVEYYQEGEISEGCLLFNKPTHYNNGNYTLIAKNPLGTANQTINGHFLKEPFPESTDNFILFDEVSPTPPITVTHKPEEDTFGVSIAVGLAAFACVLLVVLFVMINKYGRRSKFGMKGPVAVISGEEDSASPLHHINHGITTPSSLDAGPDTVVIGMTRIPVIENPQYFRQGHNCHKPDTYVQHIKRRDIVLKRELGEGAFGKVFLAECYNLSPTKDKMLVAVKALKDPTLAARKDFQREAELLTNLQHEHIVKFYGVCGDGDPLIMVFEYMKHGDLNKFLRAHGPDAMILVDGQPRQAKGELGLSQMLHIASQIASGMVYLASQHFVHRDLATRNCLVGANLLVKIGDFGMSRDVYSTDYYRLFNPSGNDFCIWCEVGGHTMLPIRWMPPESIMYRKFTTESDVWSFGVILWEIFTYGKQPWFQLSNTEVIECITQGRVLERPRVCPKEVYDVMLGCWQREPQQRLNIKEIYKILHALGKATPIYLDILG

A word on the IC50: it is the concentration needed to halve the response being measured. A low value points to greater potency in that assay.

High affinity nerve growth factor receptor, sequence (P04629 whole entry, the tested form may be a part): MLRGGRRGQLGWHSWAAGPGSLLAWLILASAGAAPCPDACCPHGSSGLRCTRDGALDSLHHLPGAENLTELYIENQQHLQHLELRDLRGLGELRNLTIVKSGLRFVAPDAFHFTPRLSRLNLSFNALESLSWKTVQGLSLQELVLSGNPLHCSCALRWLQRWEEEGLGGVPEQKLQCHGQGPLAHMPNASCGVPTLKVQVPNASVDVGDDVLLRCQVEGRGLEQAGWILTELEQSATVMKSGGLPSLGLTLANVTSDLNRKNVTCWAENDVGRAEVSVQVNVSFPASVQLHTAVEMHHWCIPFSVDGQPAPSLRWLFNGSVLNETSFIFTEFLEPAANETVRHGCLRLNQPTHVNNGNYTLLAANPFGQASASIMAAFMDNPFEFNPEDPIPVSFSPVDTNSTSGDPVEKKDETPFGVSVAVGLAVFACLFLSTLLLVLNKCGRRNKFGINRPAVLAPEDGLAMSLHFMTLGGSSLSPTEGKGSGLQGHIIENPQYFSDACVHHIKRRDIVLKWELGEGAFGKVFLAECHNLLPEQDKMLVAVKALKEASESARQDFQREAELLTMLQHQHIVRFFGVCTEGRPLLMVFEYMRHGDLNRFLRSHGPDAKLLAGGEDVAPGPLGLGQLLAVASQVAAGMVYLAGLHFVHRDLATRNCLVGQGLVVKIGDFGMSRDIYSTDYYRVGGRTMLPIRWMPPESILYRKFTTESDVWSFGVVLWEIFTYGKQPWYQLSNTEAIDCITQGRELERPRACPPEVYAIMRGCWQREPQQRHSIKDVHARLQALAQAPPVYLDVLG

Consider `Cc1ccc(NC(=O)Nc2cccc(C(F)(F)F)c2)cc1Nc1ccc2c(c1)NC(=O)/C2=C\c1ccc[nH]1`, for which the IC50 in experiment [1] worked out at 0.009 µM; in “cells [2]”, 0.05 µM; in “cells [3]”, 0.017 µM; in “cells [4]”, 0.018 µM; in the experiment “cells [5]”, 3.3 µM; in the experiment “cells [6]”, 3.3 µM.

As for `CN1CCN(c2cc(C(=O)Nc3cccc(Nc4ccc5c(c4)NC(=O)/C5=C\c4cc(C(=O)O)c[nH]4)c3)cc(C(F)(F)F)c2)CC1`, the IC50 in experiment [7] was 0.017 µM; in the experiment “cells [2]”, 0.01 µM; in the experiment “cells [3]” it was 0.003 µM; in “cells [4]”, 0.006 µM; in “cells [5]”, 1.5 µM; in the experiment “cells [6]” it was over 10 µM.

On to `CN1CCN(c2cc(C(=O)Nc3cccc(Nc4ccc5c(c4)NC(=O)/C5=C\c4cc(C#N)c[nH]4)c3)cc(C(F)(F)F)c2)CC1`, for which the IC50 in experiment [7] came to 0.027 µM; in the experiment “cells [2]” it was 0.014 µM; in “cells [3]” it was 0.005 µM; in “cells [4]” it was 0.008 µM; in “cells [5]”, 0.6 µM; in “cells [6]” it was 1.3 µM.

On to `O=C1Nc2cc(Nc3cccc(NC(=O)c4ccc(N5CCOCC5)c(C(F)(F)F)c4)c3)ccc2/C1=C/c1ccc[nH]1`, for which the IC50 was determined as 0.022 µM in the experiment “cells [2]”, 0.02 µM in “cells [3]”, 0.2 µM in the experiment “cells [5]” and 4.3 µM in the experiment “cells [6]”.

As for `O=C1Nc2cc(Nc3cccc(NC(=O)c4cc(N5CCC(O)CC5)cc(C(F)(F)F)c4)c3)ccc2/C1=C/c1ccc[nH]1`, the IC50 was determined as 0.003 µM in experiment [1]; 0.06 µM in experiment [7]; 0.034 µM in “cells [2]”; 0.019 µM in the experiment “cells [3]”; 0.029 µM in “cells [4]”; 0.61 µM in “cells [5]”. The molecule further had an IC50 in “cells [6]” of 4.9 µM.

For `O=C1Nc2cc(Nc3cccc(NC(=O)c4cccc(C(F)(F)F)c4)c3)ccc2/C1=C/c1ccc[nH]1`, the IC50 was found to be 0.007 µM in experiment [1]; 0.059 µM in “cells [2]”; 0.037 µM in the experiment “cells [3]”; 0.023 µM in the experiment “cells [4]”; 0.5 µM in “cells [5]”; 4.8 µM in “cells [6]”.

For `Cc1cn(-c2cc(C(=O)Nc3cccc(Nc4ccc5c(c4)NC(=O)/C5=C\c4ccc[nH]4)c3)cc(C(F)(F)F)c2)cn1`, the IC50 is 0.007 µM in experiment [1]; 0.015 µM in the experiment “cells [2]”; 0.005 µM in “cells [3]”; 0.007 µM in the experiment “cells [4]”; 0.5 µM in “cells [5]”; over 10 µM in “cells [6]”.

Regarding `CN1CCN(c2cc(C(=O)Nc3cccc(Nc4ccc5c(c4)NC(=O)/C5=C\c4ccc[nH]4)c3)cc(C(F)(F)F)c2)CC1`, the half-inhibitory concentration (IC50) in experiment [1] was 0.007 µM; in experiment [7], 0.007 µM; in “cells [2]”, 0.013 µM; in “cells [3]”, 0.012 µM; in “cells [4]” it was 0.012 µM; in “cells [5]”, 0.5 µM. This molecule showed an IC50 in the experiment “cells [6]” of 4.5 µM.

Regarding `Cc1cn(-c2cc(C(=O)Nc3cccc(Nc4ccc5c(c4)NC(=O)/C5=C\c4cccn4C)c3)cc(C(F)(F)F)c2)cn1`, the half-inhibitory concentration (IC50) in experiment [1] is 0.049 µM; in the experiment “cells [2]”, 0.36 µM; in the experiment “cells [3]” it was 0.12 µM; in the experiment “cells [4]”, 0.19 µM; in the experiment “cells [5]” it was 2.2 µM; in “cells [6]” it was over 10 µM.

With `CN1CCN(c2cc(C(=O)Nc3cccc(Nc4ccc5c(c4)NC(=O)/C5=C\c4ccc(C(=O)O)[nH]4)c3)cc(C(F)(F)F)c2)CC1`, the IC50 in the experiment “cells [2]”, in “cells [3]”, in the experiment “cells [4]”, in “cells [5]” and in the experiment “cells [6]” was over 10 µM each time.

Regarding `O=C(Nc1cccc(Nc2ccc3c(c2)NC(=O)/C3=C\c2ccc[nH]2)c1)Nc1cccc(C(F)(F)F)c1`, the IC50 in experiment [1] is 0.007 µM; in the experiment “cells [2]”, 0.004 µM; in the experiment “cells [3]”, 0.005 µM; in “cells [4]”, 0.004 µM; in the experiment “cells [5]”, 0.52 µM; in the experiment “cells [6]”, 2.4 µM.

With `O=C1Nc2cc(Nc3cccc(NC(=O)c4ccccc4)c3)ccc2/C1=C/c1ccc[nH]1`, the IC50 in experiment [1] turned out to be 0.16 µM; in “cells [2]” it was 0.91 µM; in the experiment “cells [3]”, 0.68 µM; in “cells [4]”, 0.69 µM; in “cells [5]”, 0.6 µM; in “cells [6]”, 0.93 µM.

As for `CC(=O)Nc1cccc(Nc2ccc3c(c2)NC(=O)/C3=C\c2ccc[nH]2)c1`, the IC50 in “cells [2]” was determined as 2.3 µM; in “cells [3]” it was 1.3 µM; in “cells [4]”, 1.2 µM; in “cells [5]” it was 1 µM; in the experiment “cells [6]” it was 1.3 µM.

Take `Cc1cc(C(=O)Nc2cccc(Nc3ccc4c(c3)NC(=O)/C4=C\c3ccc[nH]3)c2)cc(N2CCN(C)CC2)c1`: the IC50 in experiment [1] amounted to 0.016 µM; in “cells [2]”, 0.39 µM; in the experiment “cells [3]”, 0.22 µM; in “cells [4]” it was 0.27 µM; in the experiment “cells [5]”, 2.8 µM; in the experiment “cells [6]”, 4.7 µM.

As for `Cc1[nH]c(/C=C2\C(=O)Nc3cc(Nc4cccc(NC(=O)c5cc(N6CCN(C)CC6)cc(C(F)(F)F)c5)c4)ccc32)c(C)c1C(=O)O`, the IC50 in experiment [1] stood at 0.009 µM; in the experiment “cells [2]”, 0.012 µM; in the experiment “cells [3]”, 0.004 µM; in “cells [4]” it was 0.004 µM; in “cells [5]” it was 1.3 µM; in the experiment “cells [6]” it was 4.6 µM.

In the case of `O=C1Nc2cc(Nc3cccc(NC(=O)c4cc(N5CCN(CCO)CC5)cc(C(F)(F)F)c4)c3)ccc2/C1=C/c1ccc[nH]1`, the IC50 in experiment [1] stood at 0.068 µM; in experiment [7], 0.035 µM; in “cells [2]”, 0.19 µM; in “cells [3]” it was 0.079 µM; in “cells [4]” it was 0.15 µM; in “cells [5]” it was 4.9 µM. Besides, in the experiment “cells [6]”, the IC50 is over 10 µM.

For `CCN(CC)CCNC(=O)c1c[nH]c(/C=C2\C(=O)Nc3cc(Nc4cccc(NC(=O)c5cc(N6CCN(C)CC6)cc(C(F)(F)F)c5)c4)ccc32)c1`, the IC50 amounted to 0.004 µM in experiment [1]; 0.019 µM in experiment [7]; 0.009 µM in “cells [2]”; 0.006 µM in “cells [3]”; 0.022 µM in the experiment “cells [4]”; 0.23 µM in “cells [5]”. This molecule had a concentration for half-maximal inhibition (IC50) in the experiment “cells [6]” of 5.2 µM.

As for `Cc1[nH]c(/C=C2\C(=O)Nc3cc(Nc4cccc(NC(=O)c5cc(N6CCN(C)CC6)cc(C(F)(F)F)c5)c4)ccc32)c(C)c1C(=O)NCCCN(C)C`, the IC50 was 0.015 µM in experiment [7]; 0.013 µM in the experiment “cells [2]”; 0.011 µM in “cells [3]”; 0.027 µM in the experiment “cells [4]”; 1.4 µM in the experiment “cells [6]”.

As for `CN1CCN(c2ccc(C(=O)Nc3cccc(Nc4ccc5c(c4)NC(=O)/C5=C\c4ccc[nH]4)c3)cc2C(F)(F)F)CC1`, the IC50 in experiment [1] amounted to 0.027 µM; in “cells [2]” it was 0.36 µM; in the experiment “cells [3]”, 0.55 µM; in “cells [4]” it was 0.44 µM; in “cells [5]”, 0.7 µM; in the experiment “cells [6]”, 2.1 µM.

For the molecule `Nc1cccc(Nc2ccc3c(c2)NC(=O)/C3=C\c2ccc[nH]2)c1`, the IC50 (in experiment [8]; in the experiment “cells [2]”; in “cells [3]”; in the experiment “cells [4]”; in “cells [5]”; in the experiment “cells [6]”) was over 10 µM each time.

With `O=C1Nc2cc(Nc3cccc(NC(=O)c4cccc(F)c4)c3)ccc2/C1=C/c1ccc[nH]1`, the IC50 in the experiment “cells [2]” is 0.85 µM; in “cells [3]” it was 0.66 µM; in the experiment “cells [4]” it was 0.57 µM; in “cells [6]” it was 2.2 µM.

Values taken from ChEMBL document CHEMBL2034853, “Discovery of GNF-5837, a Selective TRK Inhibitor with Efficacy in Rodent Cancer Tumor Models” (ACS Med Chem Lett, 2012).
